From the array DNA melting data of Ke et al. (doi:10.1101/2024.01.08.574731)

How the values were obtained:
[1] = folding enthalpy; higher = less favourable; fluorescence melt of hairpins on a sequencing array, two-state fit; conditions: sodium 0.088 M
How it was run: (§1)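 Cy3 signals were normalised both to pre-quench Cy3 and to control constructs. They came from library hairpins carrying annealed Cy3 and quencher oligos on a sequenced MiSeq flow cell, imaged in 50 mM Na-HEPES pH 8.0, 25 mM NaCl, in 2.5 °C steps up to 60 °C. Bootstrapped two-state fits gave melting temperature and folding enthalpy, and four replicates were combined by inverse variance. Fitted temperatures were then raised by 9.35 °C to match UV melts.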

[2] = melting temperature; fluorescence melt of hairpins on a sequencing array, two-state fit, raised by 9.35 °C to match UV melts; conditions: sodium 0.088 M
How it was run: as §1

| Sequence | folding enthalpy [1] [kcal/mol] | Tm [2] [°C] |
| --- | --- | --- |
| GCGCTGCGAAAGCATCGC (((.(((....))).))) | -60.2 | 58.6 |
| GATCTTGTAAAGATC ((((((...)))))) | -43.5 | 53.8 |
| GGAGAGGGAAACCTCTTC (.(((((....))))).) | -21.5 | 45.8 |
| GCTCAGGGAAACCTGGGC ((.((((....)))).)) | -39.6 | 54.4 |
| GGACCGTCGAAAGACTCC (((..(((....)))))) | -12.9 | 30.7 |
| GGGCTCCGAAAGGACCCC (((.(((....))).))) | -20.5 | 53.9 |
| GAACATGGAAACATGTTC (((((((....))))))) | -43.3 | 56.2 |
| GTCGCTCGAAAGAGTGAC (((.(((....))).))) | -43.3 | 62.6 |
| GAAGTTGGAAACAGCTTC ((((.((....)).)))) | -38.7 | 44.4 |
| GTGCCCTCGAAAGAGCAC (((..(((....)))))) | -18.8 | 43 |
| GTATGCGGAAACGCACAC ((.((((....)))).)) | -15.4 | 40 |
| GATATGGGAAACCATGTC ((.((((....)))).)) | -29 | 41.8 |
| GCTTCCGAAAGGAAGAGC ((((((....)))..))) | -13 | 55 |
| GGGGTATCGAAAGATCCC (((..(((....)))))) | -22.4 | 50.4 |
| GGCCCAGGAAACCGGGCC (((((.(....).))))) | -42.2 | 63.5 |
| GTGGGAGGAAACTTCCAC ((((.((....)).)))) | -41.1 | 49.2 |
| TATTCGAAAGAATA (((((....))))) | -14.3 | 36.7 |
| GTGAATGGAAACATCCAC (((.(((....))).))) | -24.1 | 34.6 |
| GTCTGAGAAATCAGAC ((((((....)))))) | -37.5 | 52.4 |
| GATCGTGTAACGATC ((((((...)))))) | -48.1 | 63.5 |
| GGTTCCGAAAGGACAACC ((((((....)))..))) | -19.9 | 36.7 |
| GATCTCAATCGAGATC ((((((....)))))) | -43.7 | 52.2 |
| GGCCTCGAAAGAGTGGCC ((((((....)))..))) | -36.6 | 54.4 |

| Sequence | folding enthalpy [1] [kcal/mol] | Tm [2] [°C] |
| --- | --- | --- |
| GCGATGCTCGC ((((...)))) | -14.1 | 54.9 |
| GTGTACGAAAGTAATCAC ((((((....)))..))) | -18.3 | 30.2 |
| CGCGGACCATTCCGCG ((((((....)))))) | -37.3 | 65.3 |
| GAAGACGGAAACGCCTTC ((((.((....)).)))) | -26.5 | 45.6 |
| GCGAGCTATCGC ((((....)))) | -24.2 | 60.8 |
| GATCGGCTGCCCGATC ((((((....)))))) | -31.2 | 56.2 |
| GATCCAATATGGATC ((((((...)))))) | -38.7 | 51.3 |
| GCAGGCGAAAGCCATTGC ((((((....)))..))) | -13.2 | 42.7 |
| CGGTACGGAAACGTGCCG (((.(((....))).))) | -37.5 | 59.8 |
| GCTACTGGAAACAGCAGC (((.(((....))).))) | -28.7 | 44.7 |
| GATCCTCCACAGGATC ((((((....)))))) | -36 | 50.8 |
| GATCGTGGGTACGATC ((((((....)))))) | -37.6 | 55.3 |
| GGGGTCTCGAAAGAGCCC (((..(((....)))))) | -28.6 | 58.9 |
| GACGTAGGAAACTATGTC (((.(((....))).))) | -30 | 43.9 |
| GCTGGAGGAAACTCCAAC (.(((((....))))).) | -15.6 | 38 |
| GCTAGCGAAAGCTACAGC ((((((....)))..))) | -15.5 | 39.6 |
| GCACAACGAAAGTTCTGC (((.(((....))).))) | -26.1 | 36.8 |
| GTAAGACGAAAGTCATAC (((.(((....))).))) | -20.6 | 39.1 |
| GCAGGAGGAAACCCCTGC (((((.(....).))))) | -41.4 | 50.9 |
| GGTGTAGAAATACACC ((((((....)))))) | -29.6 | 53.7 |
| GGTAGTGGAAACGTTACC ((((..(....)..)))) | -17.1 | 34.5 |
| GGGAAAGGAAACTTTCTC (.(((((....))))).) | -20.4 | 38.4 |
| GATGGGCGAAAGCCGATC (((.(((....))).))) | -18.8 | 52.7 |

| Sequence | folding enthalpy [1] [kcal/mol] | Tm [2] [°C] |
| --- | --- | --- |
| GATCCTAGACAGGATC ((((((....)))))) | -36.5 | 50.4 |
| GTCTTCGAAAGAAAAGAC ((((((....)))..))) | -17.9 | 30.8 |
| GTTCGTCGAAAGACAAC (((.(((....)))))) | -17.2 | 42.5 |
| GGCACGGGAAACTGTGCC (((((.(....).))))) | -41.4 | 62.2 |
| GATCATCTTGATGATC ((((((....)))))) | -43.4 | 57.2 |
| GGTCGAGGAAACTCAACC (((.(((....))).))) | -29.5 | 37 |
| GAACCCGAAAGGGCGTTC ((((((....)))..))) | -11.9 | 33.7 |
| GTCCTAGAAATAGGAC ((((((....)))))) | -36.6 | 50.6 |
| GTAAACGAAAGTTTAC ((((((....)))))) | -35.2 | 56 |
| GTGGTTGGAAACAGTCAC (((..((....))..))) | -19.4 | 31.2 |
| GGTCCGGGAAACCGGATC (.(((((....))))).) | -24 | 58.9 |
| GGGCCAACGAAAGTTCCC (((..(((....)))))) | -14.4 | 30.4 |
| GCCCATGGAAACACGGGC ((((.((....)).)))) | -43 | 49.4 |
| GATCAGCCCACTGATC ((((((....)))))) | -37.6 | 51.6 |
| GGACACGGAAACGCGTCC ((((.((....)).)))) | -46.4 | 54.6 |
| GACTTTACGAAAGTAGTC (((..(((....)))))) | -12.9 | 33.3 |
| GCCAAGCGAAAGCCTAGC ((.(.((....)).).)) | -9.82 | 31.2 |
| GAGGACGAAAGTCATCTC ((((((....)))..))) | -19.1 | 51.8 |
| GCGTTCGAAAGAAGTCGC ((((((....)))..))) | -26.4 | 37.7 |
| GGCTCCGGAAACGGGGTC (.(.(((....))).).) | -25.1 | 49 |
| GGCCCGCCGAAAGGCGCC (((..(((....)))))) | -7.51 | 38 |
| GCGCGAGGAAACTCACGC (((.(((....))).))) | -38.2 | 53.8 |
| GGTGGCGGAAACGCTGCC ((..(((....)))..)) | -31.8 | 54.5 |

| Sequence | folding enthalpy [1] [kcal/mol] | Tm [2] [°C] |
| --- | --- | --- |
| GCATTGCGAAAGCAGAGC ((..(((....)))..)) | -18.2 | 47.5 |
| GCGATCACGAAAGTGCGC (((..(((....)))))) | -20.9 | 48.7 |
| GGTGGTTCGAAAGAAACC (((..(((....)))))) | -20.4 | 41.5 |
| GATCGAGCTTTCGATC ((((((....)))))) | -35.1 | 52.6 |
| GCTTAAGGAAACTTAGGC ((.((((....)))).)) | -23 | 36.3 |
| GACGGACGAAAGTCGTC (((.(((....)))))) | -27.3 | 55.6 |
| GCGGGCACGAAAGTGCGC (((..(((....)))))) | -10.2 | 52.5 |
| GGTCACGAAAGTGCGACC ((((((....)))..))) | -17.7 | 40.8 |
| GTGACGGGAAACTGTCGC (.(((.(....).))).) | -28.2 | 45.8 |
| GGATACGAAAGTAGGTCC ((((((....)))..))) | -8.27 | 28.4 |
| GGATCGGGAAACCGACCC ((.((((....)))).)) | -31.8 | 47.7 |
| GTTAGTGGAAACGTTAAC ((((..(....)..)))) | -10.1 | 27.6 |
| GCTACGACGAAAGTCAGC (((..(((....)))))) | -17 | 37 |
| GTGCTCGAAAGAGTGCAC ((((((....)))..))) | -24 | 48.7 |
| GAATGCCGAAAGGCTTC (((.(((....)))))) | -13.2 | 43.6 |
| GGTTGCGAAAGCAACACC ((((((....)))..))) | -8.28 | 50 |
| GCGTTAACGAAAGTTCGC (((..(((....)))))) | -29.4 | 46.8 |
| GTGGACGAAAGTCGCAC ((((((....))).))) | -15.5 | 50.4 |
| GACTGCCGAAAGGCCGTC (((.(((....))).))) | -25 | 53.4 |
| GATAGGGGAAACCCTACC (.(((((....))))).) | -16.8 | 31.1 |
| GAGCCCGCGAAAGCGCTC (((..(((....)))))) | -11.2 | 39.2 |
| GCGCTGCGAAAGCACAGC ((..(((....)))..)) | -17.6 | 49.9 |
| CGCGCGGAAACGCTGGCG ((((((....)))..))) | -29.6 | 53.7 |
